# Source: ChEMBL document CHEMBL1143911, “Studies on quinones. Part 42: Synthesis of furylquinone and hydroquinones with antiproliferative activity against human tumor cell lines” (2008)
# How the values were obtained:
# Type in all cases: functional
# MCF7 = assay: Cytotoxicity against human MCF7 cells after 48 hrs; settings: MCF7, 48 h
# Outline: (§1)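 Adherent cells kept in RPMI-1640 with 5% heat-inactivated FBS, 2 mM glutamine and 50 µg/mL gentamycin at 37 °C, 5% CO2. Plated at 1.5 × 10⁵ cells/mL, attached overnight, then given five concentrations (maximum 150 µM; DMSO stocks diluted in medium) for 48 h. Fixed in situ, SRB-stained, absorbance at 492 nm. GI50 (50% inhibition of net growth) taken from dose–response curves.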
# NCI-H460 = assay: Cytotoxicity against human NCI-H460 cells after 48 hrs; settings: NCI-H460, 48 h
# Outline: as §1, with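 “7.5” for “1.5”, “10⁴” for “10⁵”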
# SF-268 = assay: Cytotoxicity against human SF268 cells after 48 hrs; settings: SF-268, 48 h; outline: as §1
structure (smiles),measurement,setting,value
CN(C)/N=C/c1ccc(C2=CC(=O)C=CC2=O)o1,GI50,MCF7,33.5 µM
same,GI50,NCI-H460,148 µM
same,GI50,SF-268,100 µM
CN(C)/N=C/c1ccc(C2=C(Cl)C(=O)c3ccccc3C2=O)o1,GI50,MCF7,8.1 µM
same,GI50,NCI-H460,10.9 µM
same,GI50,SF-268,9.3 µM
CN(C)/N=C/c1ccc(-c2c(O)ccc(O)c2C=O)o1,GI50,MCF7,29.4 µM
same,GI50,NCI-H460,93 µM
same,GI50,SF-268,38.3 µM
O=Cc1c(O)ccc(O)c1Cl,GI50,MCF7,15.6 µM
same,GI50,NCI-H460,122 µM
same,GI50,SF-268,18.8 µM
O=Cc1ccc(-c2c(O)ccc(O)c2C=O)o1,GI50,MCF7,20.3 µM
same,GI50,NCI-H460,80.2 µM
same,GI50,SF-268,35.8 µM
CN(C)/N=C/c1ccc(C2=CC(=O)c3ccccc3C2=O)o1,GI50,MCF7,7.7 µM
same,GI50,NCI-H460,6.8 µM
same,GI50,SF-268,6.5 µM
CCCCSc1c(O)ccc(O)c1C(C)=O,GI50,MCF7,29.2 µM
same,GI50,NCI-H460,63.3 µM
same,GI50,SF-268,27.5 µM
COC1=CC(=O)C(c2ccc(/C=N/N(C)C)o2)=CC1=O,GI50,MCF7,8.2 µM
same,GI50,NCI-H460,27.2 µM
same,GI50,SF-268,9.1 µM
COc1cccc2c1C(=O)c1c(O)c3c(c(O)c1C2=O)C[C@@](O)(C(=O)CO)C[C@@H]3O[C@H]1C[C@H](N)[C@H](O)[C@H](C)O1 [DOXORUBICIN],GI50,MCF7,0.0428 µM
same,GI50,NCI-H460,0.094 µM
same,GI50,SF-268,0.093 µM
